Tests used:
[1] = biological target: T1, Cholesteryl ester transfer protein (Homo sapiens, UniProt P11597); test: Inhibition of CETP in human plasma; format: cell-free
T1 sequence (P11597 whole entry): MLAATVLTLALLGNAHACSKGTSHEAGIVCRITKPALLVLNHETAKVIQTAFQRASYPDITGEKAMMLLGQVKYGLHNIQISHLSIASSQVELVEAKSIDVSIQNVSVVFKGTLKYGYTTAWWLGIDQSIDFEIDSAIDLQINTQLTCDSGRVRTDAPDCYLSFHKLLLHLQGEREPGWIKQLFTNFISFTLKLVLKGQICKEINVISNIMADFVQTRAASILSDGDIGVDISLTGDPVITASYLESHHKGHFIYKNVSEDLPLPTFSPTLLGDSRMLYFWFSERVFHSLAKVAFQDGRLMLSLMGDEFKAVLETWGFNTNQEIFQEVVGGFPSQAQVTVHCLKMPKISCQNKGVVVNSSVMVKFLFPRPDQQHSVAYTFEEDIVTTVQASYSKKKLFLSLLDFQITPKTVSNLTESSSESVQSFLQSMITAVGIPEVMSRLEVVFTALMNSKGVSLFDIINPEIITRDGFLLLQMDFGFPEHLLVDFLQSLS
How it was run: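 Radiometric transfer of ³H-cholesteryl ester from HDL to LDL, with human plasma supplying both CETP and LDL. Inhibitor, plasma and ³H-CE-HDL (diluted to 50 cholesterol) were incubated in 4% (v/v) final DMSO for 6 h at 37 °C. The reaction was stopped with 10 U heparin in 0.3 M MnCl₂ (final) to precipitate LDL, then spun at 1000g and supernatant (2/3 of assay volume) removed. IC50 reported.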

[2] = Solubility at pH 7.4; format: physicochemical; details: buffer
[3] = Half life in rat at 2 mg/kg, iv; format: ADME, organism-based; parameters: dose 2 mg/kg, route intravenous; details: in vivo
[4] = Volume of distribution in rat at 2 mg/kg, iv; format: ADME, organism-based; parameters: dose 2 mg/kg, route intravenous; details: in vivo
[5] = Clearance in rat at 2 mg/kg, iv; format: ADME, organism-based; parameters: dose 2 mg/kg, route intravenous; details: in vivo

Row | Compound | IC50 [1] | also measured
1 | CCOC(=O)N1c2ccc(C(F)(F)F)cc2N(C(c2cc(C(F)(F)F)cc(C(F)(F)F)c2)c2nnn(CCO)n2)CC1CC (stereo in doubt; (D1)-46a) | 2.26 µM | –
2 | CCOC(=O)N1c2ccc(C(F)(F)F)cc2N(C(c2cc(C(F)(F)F)cc(C(F)(F)F)c2)c2nnn(C)n2)C[C@@H]1CC (stereo in doubt; (D1)-55b) | 47.5 µM | –
3 | CCC1CN(C(c2cc(C(F)(F)F)cc(C(F)(F)F)c2)c2nnn(C)n2)c2cc(C(F)(F)F)ccc2N1C(=O)N1CCOCC1 (stereo unspecified) | 36.9 µM | –
4 | CCC1CN(C(c2cc(C(F)(F)F)cc(C(F)(F)F)c2)c2nnn(C)n2)c2cc(C(F)(F)F)ccc2N1C(=O)N1CCCC1 (stereo unspecified) | 100 µM | –
5 | CCOC(=O)N1c2ccc(C(F)(F)F)cc2N(C(c2cc(C(F)(F)F)cc(C(F)(F)F)c2)c2nnn(C)n2)CC1CC (stereo in doubt; (D1)-28a) | 0.87 µM | –
6 | CCOC(=O)N1c2ccc(C(F)(F)F)cc2N(C(c2cc(C(F)(F)F)cc(C(F)(F)F)c2)c2nnn(CCC#N)n2)CC1CC (stereo unspecified) | 3.42 µM | –
7 | CCNC(=O)N1c2ccc(C(F)(F)F)cc2N(C(c2cc(C(F)(F)F)cc(C(F)(F)F)c2)c2nnn(C)n2)CC1CC (stereo unspecified) | 46.4 µM | –
8 | CCOC(=O)N1c2ccc(C(F)(F)F)cc2N(C(C(=O)OC)c2cc(C(F)(F)F)cc(C(F)(F)F)c2)CC1CC (stereo in doubt; (D1)-22a) | 0.5 µM | –
9 | CCOC(=O)N1c2ccc(C(F)(F)F)cc2N(C(c2cc(C(F)(F)F)cc(C(F)(F)F)c2)c2nnn(CC(N)=O)n2)CC1CC (stereo in doubt; (D1)-50a) | 5.22 µM | –
10 | CCOC(=O)N1c2ccc(C(F)(F)F)cc2N(C(c2cc(C(F)(F)F)cc(C(F)(F)F)c2)c2nnn(CCN(C)C)n2)CC1CC (stereo unspecified) | 7.81 µM | –
11 | CCOC(=O)N1c2ccc(C(F)(F)F)cc2N(C(c2cc(C(F)(F)F)cc(C(F)(F)F)c2)c2nnn(CC3CC3)n2)CC1CC (stereo unspecified) | 4.55 µM | –
12 | CCC1CN(C(c2cc(C(F)(F)F)cc(C(F)(F)F)c2)c2nnn(C)n2)c2cc(C(F)(F)F)ccc2N1CC1CCCCC1 (stereo in doubt; (D1)-39a) | 1.3 µM | –
13 | CCOC(=O)N1c2ccc(C(F)(F)F)cc2N(C(C(=O)OC)c2cc(C(F)(F)F)cc(C(F)(F)F)c2)CC1CC (stereo in doubt; (D2)-22b) | 0.56 µM | –
14 | CCOC(=O)N1c2ccc(C(F)(F)F)cc2N(C(c2cc(C(F)(F)F)cc(C(F)(F)F)c2)c2nnn(C)n2)C[C@@H]1CC (stereo in doubt; (D2)-55c) | 1.5 µM | –
15 | CCC1CN(C(c2cc(C(F)(F)F)cc(C(F)(F)F)c2)c2nnn(C)n2)c2cc(C(F)(F)F)ccc2N1C(=O)OCc1ccccc1 (stereo unspecified) | 4.4 µM | –
16 | CCC1CN(C(c2cc(C(F)(F)F)cc(C(F)(F)F)c2)c2nnn(C)n2)c2cc(C(F)(F)F)ccc2N1CC1CCCCC1 (stereo in doubt; (D2)-39b) | 5.7 µM | –
17 | CCCCC(CC)COC(=O)N1c2ccc(C(F)(F)F)cc2N(C(c2cc(C(F)(F)F)cc(C(F)(F)F)c2)c2nnn(C)n2)CC1CC (stereo unspecified) | 62.6 µM | –
18 | CCOC(=O)N1c2ccc(C(F)(F)F)cc2N(C(c2cc(C(F)(F)F)cc(C(F)(F)F)c2)c2nnn(CC(=O)OC(C)(C)C)n2)CC1CC (stereo unspecified) | 14.6 µM | –
19 | CCOC(=O)N1c2ccc(C(F)(F)F)cc2N(C(c2cc(C(F)(F)F)cc(C(F)(F)F)c2)c2nnn(CCC(=O)OC)n2)CC1CC (stereo unspecified) | 4.42 µM | –
20 | CCOC(=O)N1c2ccc(Br)cc2N(C(C(=O)OC)c2cc(C(F)(F)F)cc(C(F)(F)F)c2)CC1CC (stereo unspecified) | 1.9 µM | –
21 | CCOC(=O)N1c2ccccc2N(C(C(=O)OC)c2cc(C(F)(F)F)cc(C(F)(F)F)c2)CC1CC (stereo in doubt; (D1)-16a) | 5 µM | –
22 | CCOC(=O)N1c2ccccc2N(C(Cc2ccccc2)C(=O)OC)CC1CC (stereo in doubt; (D2)-9b) | > 100 µM | –
23 | CCOC(=O)N1c2ccccc2N(C(Cc2ccccc2)C(=O)OC)CC1CC (stereo in doubt; (D1)-9a) | > 100 µM | –
24 | CCOC(=O)N1c2cc(Cl)c(Cl)cc2N(C(C(=O)OC)c2cc(C(F)(F)F)cc(C(F)(F)F)c2)CC1CC (stereo in doubt; (D1)-18a) | 92.5 µM | –

Second part, led by results:

Row | IC50 [1] | Compound | also measured
25 | 8.6 µM | CCOC(=O)N1c2ccccc2N(C(C(=O)OC)c2cc(C(F)(F)F)cc(C(F)(F)F)c2)CC1CC (stereo in doubt; (D2)-16b) | –
26 | 100 µM | CCC1CN(C(c2cc(C(F)(F)F)cc(C(F)(F)F)c2)c2nnn(C)n2)c2cc(C(F)(F)F)ccc2N1C(=O)NCCO (stereo in doubt; (D1)-33a) | –
27 | 2.22 µM | CCOC(=O)N1c2ccc(C(F)(F)F)cc2N(C(c2cc(C(F)(F)F)cc(C(F)(F)F)c2)c2nnn(CCO)n2)CC1CC (stereo in doubt; (D2)-46b) | –
28 | 54.6 µM | CCOC(=O)N1c2ccc(C(F)(F)F)cc2N(C(c2cc(C(F)(F)F)cc(C(F)(F)F)c2)c2nnn(CC(=O)O)n2)CC1CC (stereo unspecified) | –
29 | 1.11 µM | CCCCOC(=O)N1c2ccc(C(F)(F)F)cc2N(C(c2cc(C(F)(F)F)cc(C(F)(F)F)c2)c2nnn(C)n2)CC1CC (stereo unspecified) | –
30 | 100 µM | CCC1CN(C(c2cc(C(F)(F)F)cc(C(F)(F)F)c2)c2nnn(C)n2)c2cc(C(F)(F)F)ccc2N1C(=O)N(C)C (stereo unspecified) | –
31 | 32.5 µM | CCOC(=O)N1c2ccc(C(F)(F)F)cc2N(C(c2cc(C(F)(F)F)cc(C(F)(F)F)c2)c2nnn(CC(=O)OC)n2)CC1CC (stereo unspecified) | –
32 | 0.44 µM | CCOC(=O)N1c2ccc(C(F)(F)F)cc2N(C(c2cc(C(F)(F)F)cc(C(F)(F)F)c2)c2nnn(C)n2)C[C@H]1CC (stereo in doubt; (D1)-55a) | –
33 | 0.23 µM | CCOC(=O)N1c2ccc(C(F)(F)F)cc2N(C(c2cc(C(F)(F)F)cc(C(F)(F)F)c2)c2nnn(C)n2)CC1CC (stereo in doubt; (D2)-28b) | –
34 | > 100 µM | CCOC(=O)N1c2ccccc2N(C(Cc2cc(C(F)(F)F)cc(C(F)(F)F)c2)C(=O)OC)CC1CC (stereo in doubt; (D2)-10b) | –
35 | 0.854 µM | CCC1CN(C(c2cc(C(F)(F)F)cc(C(F)(F)F)c2)c2nnn(C)n2)c2cc(C(F)(F)F)ccc2N1CC1CCCC1 (stereo unspecified) | –
36 | 4.57 µM | CCC1CN(C(c2cc(C(F)(F)F)cc(C(F)(F)F)c2)c2nnn(C)n2)c2cc(C(F)(F)F)ccc2N1C(=O)NCCO (stereo in doubt; (D2)-33b) | –
37 | 2.91 µM | CCC1CN(C(c2cc(C(F)(F)F)cc(C(F)(F)F)c2)c2nnn(C)n2)c2cc(C(F)(F)F)ccc2N1C[C@H]1CC[C@H](CC(=O)O)CC1 (stereo partly specified) | –
38 | 100 µM | CCOC(=O)N1c2ccc(C(F)(F)F)cc2N(C(c2cc(C(F)(F)F)cc(C(F)(F)F)c2)c2nnn(CC(N)=O)n2)CC1CC (stereo in doubt; (D2)-50b) | –
39 | 0.232 µM | CCC1CN(C(c2cc(C(F)(F)F)cc(C(F)(F)F)c2)c2nnn(C)n2)c2cc(C(F)(F)F)ccc2N1C(=O)OCC(C)C (stereo unspecified) | –
40 | 93.4 µM | CCOC(=O)N1c2cc(Cl)c(Cl)cc2N(C(C(=O)OC)c2cc(C(F)(F)F)cc(C(F)(F)F)c2)CC1CC (stereo in doubt; (D2)-18b) | –
41 | > 100 µM | CCOC(=O)N1c2ccccc2N(C(Cc2cc(C(F)(F)F)cc(C(F)(F)F)c2)C(=O)OC)CC1CC (stereo in doubt; (D1)-10a) | –
42 | 0.143 µM | CCOC(=O)N1c2ccc(C(F)(F)F)cc2N(C(c2cc(C(F)(F)F)cc(C(F)(F)F)c2)c2nnn(C)n2)C[C@H]1CC (stereo in doubt; (D2)-55d) | Solubility [2]: < 0.01 µg/mL; half-life [3]: 2.4 h; Vd [4]: 2.6 L/kg; clearance [5]: 13 mL/min/kg

Source: ChEMBL document CHEMBL1139176, “Tetrazole and ester substituted tetrahydoquinoxalines as potent cholesteryl ester transfer protein inhibitors” (Bioorg Med Chem Lett, 2007)
